What was measured:
[1] = Selectivity index, ratio of CC50 for human Huh7.5 cells to EC50 for Hepatitis C virus JFH-1 J6 genotype 2a infected in human Huh7.5 cells; type: toxicity, cell-based, Huh-7; conditions: read-out: Ratio CC50/EC50
[2] = Cytotoxicity against human Huh7.5 cells assessed as cell viability after 72 hrs by MTT assay; type: cell-based, Huh-7
[3] = test system: Hepatitis C virus; experiment: Antiviral activity against Hepatitis C virus JFH-1 J6 genotype 2a infected in human Huh7.5 cells assessed as inhibition of viral RNA replication after 72 hrs by luciferase reporter gene assay; type: functional, organism-based, Hepacivirus hominis; conditions: subtype 2a JFH1 J6, Huh-7, 72 h
[4] = Ratio of cytotoxicity against human Huh7.5 cells assessed as cell viability to antiviral activity against Hepatitis C virus JFH-1 J6 genotype 2a infected in human Huh7.5 cells assessed as inhibition of viral RNA replication; type: toxicity, cell-based, Huh-7
[5] = Cytotoxicity against human Huh7.5 cells assessed as cell viability at 10 uM after 72 hrs by MTT assay relative to control; type: cell-based, Huh-7; conditions: read-out: Activity
Summary of the method: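 Rluc-J6/JFH1 RNA-transfected Huh7.5 cells screened at a single 10 µM for 72 h alongside DMSO, with clemizole as positive control. Renilla luciferase gave replication level and parallel MTT gave viability, each as percent of DMSO; ratio of viability to replication reported.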

[6] = test system: Hepatitis C virus; experiment: Antiviral activity against Hepatitis C virus JFH-1 J6 genotype 2a infected in human Huh7.5 cells assessed as viral RNA replication at 10 uM after 72 hrs by luciferase reporter gene assay relative to control; conditions: subtype 2a JFH1 J6, Huh-7, 72 h

C/C(=C\c1c[nH]c2cc(C)ccc12)C(=O)Nc1ccc(C(C)(C)C)cc1
selectivity ratio [1]: 5.7
CC50 at 72 h [2]: 25.6 µM
EC50 [3]: 4.5 µM

C/C(=C\c1c[nH]c2ccccc12)C(=O)NCCN(C)C
selectivity ratio [1]: > 1.6
CC50 at 72 h [2]: > 100 µM
EC50 [3]: 64.2 µM

O=C(/C=C/c1c[nH]c2ccccc12)N1CCN(Cc2ccc(C(F)(F)F)cc2)CC1
selectivity ratio [1]: 1.8
CC50 at 72 h [2]: 27.9 µM
EC50 [3]: 15.6 µM
selectivity ratio [4]: 2.5
viability at 72 h, 10 µM [5]: 81.7%
Activity at 10 µM [6]: 32.4%

CNC(=O)/C(C)=C/c1c[nH]c2ccccc12
CC50 at 72 h [2]: > 10 µM
EC50 [3]: > 10 µM

C/C(=C\c1c[nH]c2ccc(C#N)cc12)C(=O)Nc1ccc(C)cc1
CC50 at 72 h [2]: > 100 µM
EC50 [3]: > 100 µM

CC(C)(C)c1ccc(NC(=O)/C=C/c2c[nH]c3ccccc23)cc1
selectivity ratio [1]: 5.2
CC50 at 72 h [2]: 10.1 µM
EC50 [3]: 1.9 µM
selectivity ratio [4]: 28.6
viability at 72 h, 10 µM [5]: 60.1%
Activity at 10 µM [6]: 2.1%

CCOC(=O)/C(C)=C/c1c[nH]c2ccccc12
selectivity ratio [1]: 1.1
CC50 at 72 h [2]: 25.3 µM
EC50 [3]: 22.2 µM

C/C(=C\c1c[nH]c2ccccc12)C(=O)O
CC50 at 72 h [2]: > 100 µM
EC50 [3]: > 10 µM

C/C(=C\c1c[nH]c2ccc(C#N)cc12)C(=O)Nc1ccc(C(C)C)cc1
selectivity ratio [1]: 3.6
CC50 at 72 h [2]: 137 µM
EC50 [3]: 37.7 µM

C/C(=C\c1c[nH]c2ccc(C)cc12)C(=O)Nc1ccc(C(C)(C)C)cc1
selectivity ratio [1]: 4.2
CC50 at 72 h [2]: 28.1 µM
EC50 [3]: 6.7 µM

C/C(=C\c1c[nH]c2ccccc12)C(=O)NCCCn1ccnc1
selectivity ratio [1]: > 3
CC50 at 72 h [2]: > 100 µM
EC50 [3]: 33.7 µM

C/C(=C\c1c[nH]c2ccccc12)C(=O)NCc1ccco1
selectivity ratio [1]: 3.5
CC50 at 72 h [2]: 39.1 µM
EC50 [3]: 11.3 µM

COc1ccc2c(/C=C(\C)C(=O)Nc3ccc(C(C)(C)C)cc3)c[nH]c2c1
selectivity ratio [1]: 3.5
CC50 at 72 h [2]: 30.7 µM
EC50 [3]: 8.8 µM

C/C(=C\c1c[nH]c2ccc([N+](=O)[O-])cc12)C(=O)Nc1ccc(C(C)(C)C)cc1
selectivity ratio [1]: 3.7
CC50 at 72 h [2]: 23.1 µM
EC50 [3]: 6.2 µM

COc1ccc(CNC(=O)/C=C/c2c[nH]c3ccccc23)cc1OC
selectivity ratio [1]: 6.9
CC50 at 72 h [2]: 89.5 µM
EC50 [3]: 12.9 µM
selectivity ratio [4]: 2.6
viability at 72 h, 10 µM [5]: 92.2%
Activity at 10 µM [6]: 35.1%

COc1ccc2[nH]cc(/C=C(\C)C(=O)Nc3ccc(C(C)(C)C)cc3)c2c1
selectivity ratio [1]: 5.5
CC50 at 72 h [2]: 16.4 µM
EC50 [3]: 3 µM

CCN(CC)C(=O)/C=C/c1c[nH]c2ccccc12
selectivity ratio [1]: 1.6
CC50 at 72 h [2]: 98.7 µM
EC50 [3]: 62.7 µM
selectivity ratio [4]: 1.3
viability at 72 h, 10 µM [5]: 93.8%
Activity at 10 µM [6]: 72%

C/C(=C\c1c[nH]c2cc(Br)ccc12)C(=O)Nc1ccc(C(C)(C)C)cc1
selectivity ratio [1]: 5.3
CC50 at 72 h [2]: 68.8 µM
EC50 [3]: 13 µM

C/C(=C\c1c[nH]c2ccccc12)C(=O)Nc1ccc(C(F)(F)F)cc1
selectivity ratio [1]: 2.2
CC50 at 72 h [2]: 94.9 µM
EC50 [3]: 43.6 µM

CC(C)NC(=O)/C=C/c1c[nH]c2ccccc12
selectivity ratio [1]: > 1.1
CC50 at 72 h [2]: > 100 µM
EC50 [3]: 93.8 µM
selectivity ratio [4]: 1.5
viability at 72 h, 10 µM [5]: 106%
Activity at 10 µM [6]: 69%

COc1cccc2[nH]cc(/C=C(\C)C(=O)Nc3ccc(C(C)(C)C)cc3)c12
selectivity ratio [1]: 1.9
CC50 at 72 h [2]: 34.1 µM
EC50 [3]: 17.6 µM

C/C(=C\c1c[nH]c2ccccc12)C(=O)Nc1ccc(C(C)(C)C)cc1
selectivity ratio [1]: 7.9
CC50 at 72 h [2]: 17.3 µM
EC50 [3]: 2.2 µM

C/C(=C\c1c[nH]c2ccccc12)C(N)=O
CC50 at 72 h [2]: > 10 µM
EC50 [3]: > 10 µM

C/C(=C\c1c[nH]c2cc(C(C)C)ccc12)C(=O)Nc1ccc(C(C)(C)C)cc1
selectivity ratio [1]: 17
CC50 at 72 h [2]: 24.8 µM
EC50 [3]: 1.5 µM

Clc1ccc(Cn2c(CN3CCCC3)nc3ccccc32)cc1 [CLEMIZOLE]
selectivity ratio [1]: 4.9
CC50 at 72 h [2]: 39.4 µM
EC50 [3]: 8 µM
selectivity ratio [4]: 4.3
viability at 72 h, 10 µM [5]: 102%
Activity at 10 µM [6]: 23.4%

CC(C)(C)c1ccc(NC(=O)CCc2c[nH]c3ccccc23)cc1
selectivity ratio [1]: 2.3
CC50 at 72 h [2]: 13.6 µM
EC50 [3]: 6.1 µM

From ChEMBL document CHEMBL3120069, “Chemical genetics-based discovery of indole derivatives as HCV NS5B polymerase inhibitors” (Eur J Med Chem, 2014)
